The nature of experiment [1]: Inhibition of human ODCase.
Experiment [2] can be described thus: Inhibition of Methanobacterium thermoautotrophicum ODCase. Set-up: species or system Methanothermobacter thermautotrophicus.
A short description of experiment [3]: Inhibition of Plasmodium falciparum ODCase.
Experiment [4] deals with T1, Orotidine 5'-phosphate decarboxylase (Saccharomyces cerevisiae S288c, UniProt P03962).
T1 sequence (P03962 whole entry): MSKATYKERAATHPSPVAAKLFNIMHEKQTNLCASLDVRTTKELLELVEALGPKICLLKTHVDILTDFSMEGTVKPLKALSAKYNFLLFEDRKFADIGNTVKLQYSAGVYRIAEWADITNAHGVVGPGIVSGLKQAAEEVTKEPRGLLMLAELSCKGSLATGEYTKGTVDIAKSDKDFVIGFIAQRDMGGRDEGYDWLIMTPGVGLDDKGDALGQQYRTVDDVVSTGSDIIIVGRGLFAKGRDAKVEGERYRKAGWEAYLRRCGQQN
Description: Inhibition of yeast ODCase.

Experiment [5] deals with Plasmodium falciparum. Description: Inhibition of Plasmodium falciparum ODCase upto 10 or 20 mM. The method, boiled down: (§1)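 Run by ITC at 37 °C. ODCase stock (60 µM in 50 mM Tris pH 7.5, 20 mM DTT, 40 mM NaCl) was held overnight at room temperature. Final mixture: 60 nM enzyme in degassed 50 mM Tris pH 7.4, 1 mM DTT, with nucleotide varied 0–20 mM. Started by a single 3.4 µL injection of 5 mM OMP. Competitive analysis by rate-equation fit and double-reciprocal plots.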

Experiment [6] concerns Plasmodium falciparum. Nature of the experiment: Activity of Plasmodium falciparum ODCase. The method, boiled down: as §1
In experiment [7] the test system is Methanothermobacter thermautotrophicus. Description: Activity of Methanobacterium thermoautotrophcium ODCase. The method, boiled down: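 Isothermal titration calorimetry at 55 °C. Enzyme stock (20 µM in 50 mM Tris pH 7.5, 20 mM DTT, 40 mM NaCl) was stabilized overnight at room temperature. Assay: 20 nM ODCase in 50 mM Tris pH 7.5, 1 mM DTT, with fixed nucleotide levels (0–20 mM). Started by a single injection of 5 mM OMP (40 µM final). Competitive Ki from rate fitting, checked by double-reciprocal plots.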

The species named for experiment [8] is Homo sapiens. Nature of the experiment: Activity of human ODCase. The method, boiled down: (§2)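 Enzyme was a truncated C-terminal portion of human UMP synthase, expressed in E. coli BL-21 with the His6 tag removed by thrombin. Stock (60 µM) was incubated overnight at 4 °C. Enzyme plus nucleotide ([…]) in 50 mM Tris pH 7.5, 1 mM DTT was followed by ITC at 37 °C. Started by a 5.7 µL injection of 5 mM OMP (20 µM final). Competitive Ki fit.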

For experiment [9], the species on record is Homo sapiens. Nature of the experiment: Inhibition of human ODCase upto 10 or 20 mM. The method, boiled down: as §2

pKi: −log10 of the molar value. Active and inactive are the calls of the source. The rule behind the calls is not given here.

For orientation: pKi means −log10 of the Ki, conventionally taken in molar units. A low value points to a high Ki. A word on the Km: it is the concentration of substrate that gives half-maximal velocity. A word on the kcat: it is the maximal rate divided by the concentration of active sites.

Consider `O=c1[nH]c(=O)c2ncn([C@@H]3O[C@H](COP(=O)(O)O)[C@@H](O)[C@H]3O)c2[nH]1`, for which the pKi in experiment [1] was 6.15; in experiment [2], 3.89; in experiment [3], 4.37; in experiment [4], 6.40.

As to `Nc1ccn([C@@H]2O[C@H](COP(=O)(O)O)[C@@H](O)[C@H]2O)c(=O)n1`, the pKi in experiment [1] is 2.85; in experiment [2], 2.92. In addition, in experiment [5], the outcome was inactive.

Consider `Nc1ncnc2c1ncn2[C@H]1C[C@H](O)[C@@H](COP(=O)(O)O)O1`, for which the pKi in experiment [1] is 2.13; in experiment [2], less than 2.00. In experiment [5], the outcome was inactive.

For the compound `O=c1ccn([C@@H]2O[C@H](COP(=O)(O)O)[C@@H](O)[C@H]2O)c(=O)[nH]1`, the pKi in experiment [1] is 3.66; in [2], 3.48; in experiment [3], 3.68.

In the case of `Nc1ncnc2c1ncn2[C@@H]1O[C@H](COP(=O)(O)O)[C@@H](O)[C@H]1O`, the pKi in experiment [1] is 2.37; in [2] it was 2.46. In addition, the outcome in experiment [5] was inactive.

With `O=C(O)c1cc(=O)[nH]c(=O)n1[C@@H]1O[C@H](COP(=O)(O)O)[C@@H](O)[C@H]1O`, the Km in experiment [6] is 1.3 µM; in experiment [7], 4.8 µM; in experiment [8] it was 1.7 µM. Besides, the figures for the kcat in [6], in [7] and in experiment [8] were 6.7 s⁻¹, 20.7 s⁻¹ and 8.1 s⁻¹, respectively.

For `Nc1nc2c(ncn2[C@@H]2O[C@H](COP(=O)(O)O)[C@@H](O)[C@H]2O)c(=O)[nH]1`, the pKi in experiment [2] is 2.38; in [3], 2.68. Also, in experiment [9], the result was inactive.

Regarding `Cc1cn([C@H]2C[C@H](O)[C@@H](COP(=O)(O)O)O2)c(=O)[nH]c1=O`, the pKi in experiment [1] is 2.06; in experiment [2], 2.48; in experiment [3], 2.00.

Values taken from ChEMBL document CHEMBL1140727, “Structural diversity and plasticity associated with nucleotides targeting orotidine monophosphate decarboxylase” (J Med Chem, 2008).
